The nature of data set [1]: Retardation factor, Rm of the compound by reversed phase partition chromatography. The data set is classed as physicochemical.
For another data set, the system named is Mus musculus. The data set can be described thus: Toxicity in sc implanted mouse L1210 cells allografted C3H/DBA2 F1 hybrid hybrid mouse assessed as optimum dose required to increase life span treated ip after 24 hrs after tumor inoculation and continued for 5 days. Format: organism-based. The following applies: in vivo. The method in brief:
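10^5 L1210 cells implanted sc above the right axilla in 18.5-22.5-g C3H/DBA2 F1 hybrid mice. Ip dosing (0.2 mL per dose) ran daily for 5 days from 24 h. Dilution series at 0.18 log intervals, with the median dose set at the earlier ip L1210 optimum. Six mice per dose, one control group per six test groups. Tests were repeated until the highest dose was toxic and the lowest clearly suboptimal.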

The test system of data set [2] is L1210. Briefly: Antileukemic activity against ip implanted mouse L1210 cells in C3H/DBA2 F1 hybrid hybrid mouse assessed as increase life span treated ip after 24 hrs after tumor inoculation and continued for 5 days. Format: functional. The method in brief:
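10^5 L1210 cells implanted ip in 18.5-22.5-g C3H/DBA2 F1 hybrid mice. Drug given ip from 24 h after inoculation, continuing for 5 days, each dose in 0.2 mL. Dose levels spaced at 0.18 log intervals, six mice per dose, one control group per six test groups. Read-out is life extension; 50-day survivors counted as cures.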

The subject of data set [3] is L1210. The data set can be described thus: Antileukemic activity against sc implanted mouse L1210 cells in C3H/DBA2 F1 hybrid hybrid mouse assessed as increase life span treated ip after 24 hrs after tumor inoculation and continued for 5 days. Format: functional. The procedure, abridged: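 10^5 L1210 cells implanted sc above the right axilla in 18.5-22.5-g C3H/DBA2 F1 hybrid mice. Drug given ip (0.2 mL) from 24 h for 5 days. Dilution series at 0.18 log intervals, centred on the optimum ip L1210 dose. Top dose had to show toxicity and lowest dose had to be suboptimal, otherwise the test was repeated. Read-out is life extension.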

Where only a bound is given, the exact number is not on record here.

As to `CNC(=O)Nc1ccc(Nc2c3ccccc3nc3ccccc23)cc1`, in data set [1], the Rm worked out at 0.25. In the data set with Mus musculus, the Activity came out at 60 mg/kg. Besides, the increase in life span (ILS) is on record as 112% with L1210 [2] and greater than 25% in the data set on L1210 [3].
On to `COc1cc(NS(C)(=O)=O)ccc1Nc1c2ccccc2nc2c(C(N)=O)cccc12.Cl`, for which, in data set [1], the Rm is given as -0.27. Besides, the Activity with Mus musculus was found to be 25 mg/kg. In addition, the figures for the ILS in the data set with L1210 [2] and in the data set on L1210 [3] were 140% and 36%, respectively.
The molecule `CNC(=O)c1cccc2c(Nc3ccc(NS(C)(=O)=O)cc3OC)c3ccccc3nc12.Cl` gave a Rm in data set [1] of 0.06. In the data set with Mus musculus, the Activity was 8.3 mg/kg. Further, the ILS stood at 166% in the data set with L1210 [2] and 59% in the data set with L1210 [3].
As to `COc1cc(NS(C)(=O)=O)ccc1Nc1c2ccccc2nc2c(C(=O)NCC(O)CO)cccc12.Cl` (stereo not given), in data set [1], the Rm is recorded as -0.36. The Activity in the data set with Mus musculus was 92 mg/kg. For the same molecule, the ILS with L1210 [2] came out at 72%.
In data set [1], `Cl.O=C(Nc1ccc(Nc2c3ccccc3nc3ccccc23)cc1)OCC(O)CO` (stereo not given) came in with a Rm of -0.06. In the data set with Mus musculus, the Activity worked out at 25 mg/kg. The values for the ILS in the data set with L1210 [2] and in the data set with L1210 [3] were 63% and greater than 25%, respectively.
In data set [1], `CC(=O)NCCS(=O)(=O)Nc1ccc(Nc2c3ccccc3nc3ccccc23)cc1.Cl` yielded a Rm of -0.06. Further, in the data set with Mus musculus, the Activity was 50 mg/kg. The ILS in the data set with L1210 [2] is reported as 94%; in the data set on L1210 [3], greater than 25%.
`Cl.NC(=O)NCCS(=O)(=O)Nc1ccc(Nc2c3ccccc3nc3ccccc23)cc1` had a Rm in data set [1] of -0.21. In addition, the Activity with Mus musculus worked out at 200 mg/kg. For the same molecule, the ILS with L1210 [2] is 53%; in the data set with L1210 [3], greater than 25%.
In the case of `Cl.O=C1CNC(=O)N1CCS(=O)(=O)Nc1ccc(Nc2c3ccccc3nc3ccccc23)cc1`, the Rm in data set [1] was -0.19. Moreover, the Activity in the data set with Mus musculus is 160 mg/kg. Also, the ILS was 51% in the data set with L1210 [2] and greater than 25% in the data set with L1210 [3].
In data set [1], `COC(=O)CCS(=O)(=O)Nc1ccc(Nc2c3ccccc3nc3ccccc23)cc1.Cl` came in with a Rm of 0.57. The Activity in the data set on Mus musculus was greater than 500 mg/kg. Moreover, in the data set on L1210 [3], the ILS is on record as greater than 25%.
`Cl.NC(=O)CCS(=O)(=O)Nc1ccc(Nc2c3ccccc3nc3ccccc23)cc1` came in with a Rm in data set [1] of -0.34. Also, in the data set with Mus musculus, the Activity was greater than 500 mg/kg. Further, the ILS with L1210 [2] was determined as 67%.
The corresponding values for `CN(C)C(=O)CCS(=O)(=O)Nc1ccc(Nc2c3ccccc3nc3ccccc23)cc1.Cl` are 0.17, 150 mg/kg and 63%.
The molecule `CC(CS(=O)(=O)Nc1ccc(Nc2c3ccccc3nc3ccccc23)cc1)C(N)=O.Cl` (stereo not given) yielded a Rm in data set [1] of -0.11. Moreover, the Activity in the data set on Mus musculus turned out to be 50 mg/kg. The increase in lifespan (ILS) in the data set on L1210 [2] is on record as greater than 25%.
On to `COCCS(=O)(=O)Nc1ccc(Nc2c3ccccc3nc3ccccc23)cc1.Cl`, for which the Rm in data set [1] is reported as 0.21. Further, in the data set with Mus musculus, the Activity is 280 mg/kg. The ILS amounted to 79% with L1210 [2] and 25% with L1210 [3].
With `COc1cc(NS(C)(=O)=O)ccc1Nc1c2ccccc2nc2c(C(=O)N[C@H]3[C@@H](OC)O[C@H](COC(C)=O)[C@@H](OC(C)=O)[C@@H]3OC(C)=O)cccc12.Cl`, the Rm in data set [1] is 0.62. In addition, the Activity with Mus musculus was greater than 400 mg/kg. Moreover, the ILS in the data set on L1210 [2] is given as greater than 25%.
`Br.COc1cc(NS(C)(=O)=O)ccc1Nc1c2ccccc2nc2cc(CCC(N)=O)ccc12`: the Rm in data set [1] is recorded as -0.25. Further, in the data set on Mus musculus, the Activity was 125 mg/kg. The increase in life span (ILS) in the data set on L1210 [2] came to 58%.
Turning to `COc1cc(NS(C)(=O)=O)ccc1Nc1c2ccc(I)cc2nc2c(OCC(O)CO)cccc12.Cl` (stereo not given), in data set [1], the Rm amounted to 0.06. Moreover, the Activity in the data set with Mus musculus was 62 mg/kg. Further, in the data set with L1210 [3], the ILS is recorded as greater than 25%.
As for `CS(=O)(=O)Nc1ccc(Nc2c3ccccc3nc3ccccc23)cc1`, the Rm in data set [1] is on record as 0. In addition, the Activity in the data set on Mus musculus was 45 mg/kg. In addition, the ILS was found to be 107% in the data set on L1210 [2] and 28% with L1210 [3].

For orientation: ILS means how much longer treated animals lived than controls.

(Values after ChEMBL document CHEMBL3272270, “Potential antitumor agents. 23. 4'-(9-Acridinylamino)alkanesulfonanilide congeners bearing hydrophilic functionality” (J Med Chem, 1977).)
